One block for each compound: values may come before it. Active and inactive are the calls of the source. No cut-off for these calls is given here.
How the values were obtained:
[1] = molecular target: Protein cereblon/Cyclin-dependent kinase 5 (Homo sapiens) (UniProt Q00535+Q96SW2); assay: Protac activity at CRBN/CDK5 in AR-negative human PC3 cells assessed as induction of CDK5 protein degradation at 1 uM after 12 hrs by Western blot analysis; assay type: cell-based; details: PC-3
Method in brief: (§1)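 PC-3 cells (5 × 10^5 per well) treated 12 h at single concentrations (50 nM, 500 nM, 1, 5 or 30 µM). RIPA lysates (50 µg) run on 10% SDS-PAGE and immunoblotted for CDK2, CDK5, CDK9 with β-tubulin loading control, then detected by chemiluminescence. Band intensities quantified densitometrically.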

[2] = molecular target: T1, Protein cereblon/Cyclin-dependent kinase 2/Cyclin-dependent kinase 9 (Homo sapiens, UniProt P24941+P50750+Q96SW2); assay: Protac activity at CRBN/CDK2/CDK9 in AR-negative human PC3 cells assessed as induction of CDK9 protein degradation at 30 uM after 12 hrs by Western blot analysis; assay type: cell-based; details: PC-3; method in brief: as §1
[3] = molecular target: T1, Protein cereblon/Cyclin-dependent kinase 2/Cyclin-dependent kinase 9; assay: Protac activity at CRBN/CDK2/CDK9 in AR-negative human PC3 cells assessed as induction of CDK9 protein degradation at 5 uM after 12 hrs by Western blot analysis; assay type: cell-based; details: PC-3; method in brief: as §1
[4] = molecular target: T2, Protein cereblon/Cyclin-dependent kinase 2 (Homo sapiens) (UniProt P24941+Q96SW2); assay: Protac activity at CRBN/CDK2 in AR-negative human PC3 cells assessed as induction of CDK2 protein degradation at 1 uM after 12 hrs by Western blot analysis; assay type: cell-based; details: PC-3; method in brief: as §1
[5] = molecular target: T3, Protein cereblon/Cyclin-dependent kinase 9 (Homo sapiens) (UniProt P50750+Q96SW2); assay: Protac activity at CRBN/CDK9 in AR-negative human PC3 cells assessed as induction of CDK9 protein degradation at 1 uM after 12 hrs by Western blot analysis; assay type: cell-based; details: PC-3
Method in brief: (§2)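 PC-3 cells (DMEM/F12 1:1, 10% FBS, 1% pen/strep, 37 °C, 5% CO2) plated at 5 × 10^5 per well, exposed to compound for 12 h. RIPA lysates with protease inhibitors; 50 µg total protein run on 10% SDS-PAGE, transferred to PVDF, blocked in 5% milk/TBS-T. Probed with anti-CDK9 (1/1000), β-tubulin loading control, HRP secondary, chemiluminescence; bands scored as degradation detected or not.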

[6] = molecular target: T1, Protein cereblon/Cyclin-dependent kinase 2/Cyclin-dependent kinase 9; assay: Protac activity at CRBN/CDK2/CDK9 in AR-negative human PC3 cells assessed as induction of CDK2 protein degradation at 5 uM after 12 hrs by Western blot analysis; assay type: cell-based; details: PC-3; method in brief: as §1
[7] = molecular target: T3, Protein cereblon/Cyclin-dependent kinase 9 (Homo sapiens); assay: Protac activity at CRBN/CDK9 in AR-negative human PC3 cells assessed as induction of CDK9 protein degradation at 50 nM after 12 hrs by Western blot analysis; assay type: cell-based; details: PC-3; method in brief: as §2
[8] = molecular target: T1, Protein cereblon/Cyclin-dependent kinase 2/Cyclin-dependent kinase 9; assay: Protac activity at CRBN/CDK2/CDK9 in AR-negative human PC3 cells assessed as induction of CDK2 protein degradation at 1 uM after 12 hrs by Western blot analysis; assay type: cell-based; details: PC-3; method in brief: as §1
[9] = test system: PC-3; assay: Antiproliferative activity against AR-negative human PC3 cells assessed as reduction in cell viability after 5 days by CCK8 assay; assay type: functional, cell-based; details: PC-3, 120 h
Method in brief: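 Cells seeded at 3 × 10^3 per well for 24 h, then dosed in 10-point, 3-fold serial dilution from 10 µM. CCK-8 added after 5 days, 4 h at 37 °C, absorbance at 450 nm. IC50 averaged from three separate determinations (at least two independent runs, duplicate wells). PC-3 grown in DMEM/F12 (1:1), LO2 in RPMI 1640, both with 10% FBS.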

[10] = molecular target: T1, Protein cereblon/Cyclin-dependent kinase 2/Cyclin-dependent kinase 9; assay: Protac activity at CRBN/CDK2/CDK9 in AR-negative human PC3 cells assessed as induction of CDK9 protein degradation at 1 uM after 12 hrs by Western blot analysis; assay type: cell-based; details: PC-3; method in brief: as §1
[11] = molecular target: T2, Protein cereblon/Cyclin-dependent kinase 2 (Homo sapiens); assay: Protac activity at CRBN/CDK2 in AR-negative human PC3 cells assessed as induction of CDK2 protein degradation at 50 nM after 12 hrs by Western blot analysis; assay type: cell-based; details: PC-3; method in brief: as §1
[12] = molecular target: T1, Protein cereblon/Cyclin-dependent kinase 2/Cyclin-dependent kinase 9; assay: Protac activity at CRBN/CDK2/CDK9 in AR-negative human PC3 cells assessed as induction of CDK9 protein degradation after 24 hrs by Western blot analysis; assay type: cell-based; details: PC-3
Method in brief: (§3)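 PC-3 cells exposed to a degrader concentration series, then immunoblotted for CDK2 and CDK9 versus β-tubulin. The figure legend gives 24 h exposure. DC50 taken as mean of 2 determinations from densitometry.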

[13] = molecular target: T1, Protein cereblon/Cyclin-dependent kinase 2/Cyclin-dependent kinase 9; assay: Protac activity at CRBN/CDK2/CDK9 in AR-negative human PC3 cells assessed as induction of CDK2 protein degradation after 24 hrs by Western blot analysis; assay type: cell-based; details: PC-3; method in brief: as §3
[14] = molecular target: T3, Protein cereblon/Cyclin-dependent kinase 9 (Homo sapiens); assay: Protac activity at CRBN/CDK9 in AR-negative human PC3 cells assessed as induction of CDK9 protein degradation at 30 uM after 12 hrs by Western blot analysis; assay type: cell-based; details: PC-3; method in brief: as §2
[15] = molecular target: T3, Protein cereblon/Cyclin-dependent kinase 9 (Homo sapiens); assay: Protac activity at CRBN/CDK9 in AR-negative human PC3 cells assessed as induction of CDK9 protein degradation at 5 uM after 12 hrs by Western blot analysis; assay type: cell-based; details: PC-3; method in brief: as §2
[16] = molecular target: T2, Protein cereblon/Cyclin-dependent kinase 2 (Homo sapiens); assay: Protac activity at CRBN/CDK2 in AR-negative human PC3 cells assessed as CDK2 degradation at 1 uM preincubated with AT-7519 for 2 hrs and measured after 8 hrs by Western blot analysis; details: PC-3
[17] = molecular target: T2, Protein cereblon/Cyclin-dependent kinase 2 (Homo sapiens); assay: Protac activity at CRBN/CDK2 in AR-negative human PC3 cells assessed as CDK2 degradation at 1 uM preincubated with pomalidomide for 2 hrs and measured after 8 hrs by Western blot analysis; assay type: cell-based; details: PC-3
Method in brief: (§4)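 PC-3 cells pretreated 2 h with 10 µM DMSO, AT-7519, pomalidomide or MG-132, then degrader at 1 µM for 8 h. CDK2 immunoblotted against β-tubulin loading control, with 50 µg protein per lane on 10% SDS-PAGE and ECL detection.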

[18] = molecular target: T2, Protein cereblon/Cyclin-dependent kinase 2 (Homo sapiens); assay: Protac activity at CRBN/CDK2 in AR-negative human PC3 cells assessed as CDK2 degradation at 1 uM preincubated with proteasome inhibitor MG132 for 2 hrs and measured after 8 hrs by Western blot analysis; assay type: cell-based; details: PC-3; method in brief: as §4
[19] = molecular target: T2, Protein cereblon/Cyclin-dependent kinase 2 (Homo sapiens); assay: Protac activity at CRBN/CDK2 in AR-negative human PC3 cells assessed as induction of CDK2 protein degradation at 30 uM after 12 hrs by Western blot analysis; assay type: cell-based; details: PC-3; method in brief: as §1

T3 sequence (P50750 whole entry, looked up): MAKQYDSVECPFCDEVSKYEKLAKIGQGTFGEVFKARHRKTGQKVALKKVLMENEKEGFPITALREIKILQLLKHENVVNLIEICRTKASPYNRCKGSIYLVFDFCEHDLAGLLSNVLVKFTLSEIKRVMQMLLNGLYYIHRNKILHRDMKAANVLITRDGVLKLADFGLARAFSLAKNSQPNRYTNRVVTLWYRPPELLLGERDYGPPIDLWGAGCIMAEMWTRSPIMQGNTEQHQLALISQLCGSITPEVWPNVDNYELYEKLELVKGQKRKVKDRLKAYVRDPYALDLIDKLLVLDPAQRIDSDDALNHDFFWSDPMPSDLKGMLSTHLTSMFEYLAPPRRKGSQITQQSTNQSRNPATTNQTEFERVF
T3 sequence (Q96SW2 whole entry, looked up): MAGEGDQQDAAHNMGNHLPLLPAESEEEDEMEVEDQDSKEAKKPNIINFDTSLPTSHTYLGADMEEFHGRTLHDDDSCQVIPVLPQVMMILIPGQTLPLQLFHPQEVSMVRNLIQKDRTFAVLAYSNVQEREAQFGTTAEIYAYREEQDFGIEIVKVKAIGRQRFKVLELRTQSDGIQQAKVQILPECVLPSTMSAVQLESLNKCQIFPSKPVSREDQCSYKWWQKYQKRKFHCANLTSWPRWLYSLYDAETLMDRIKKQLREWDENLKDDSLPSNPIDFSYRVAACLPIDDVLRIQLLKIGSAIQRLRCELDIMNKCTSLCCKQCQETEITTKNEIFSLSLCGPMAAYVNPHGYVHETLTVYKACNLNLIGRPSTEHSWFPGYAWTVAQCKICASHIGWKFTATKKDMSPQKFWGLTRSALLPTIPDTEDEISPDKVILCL
Protein cereblon/Cyclin-dependent kinase 5 (Homo sapiens), sequence (Q00535 whole entry, looked up): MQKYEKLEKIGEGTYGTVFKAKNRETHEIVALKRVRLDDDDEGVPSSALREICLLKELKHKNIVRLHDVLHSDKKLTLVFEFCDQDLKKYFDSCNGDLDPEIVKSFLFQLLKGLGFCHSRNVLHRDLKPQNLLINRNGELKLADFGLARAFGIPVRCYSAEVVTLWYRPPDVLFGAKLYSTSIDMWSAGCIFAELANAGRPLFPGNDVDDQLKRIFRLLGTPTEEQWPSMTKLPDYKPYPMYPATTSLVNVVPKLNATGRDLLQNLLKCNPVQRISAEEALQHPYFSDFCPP
Protein cereblon/Cyclin-dependent kinase 5 (Homo sapiens), sequence (Q96SW2 whole entry, looked up): as the sequence (Q96SW2 whole entry, looked up) above

Activity [1]: inactive
Activity [2]: Active
Activity [3]: Active
Activity [4]: Active
Activity [5]: inactive
Activity [6]: Active
SMILES: O=C(COc1cccc2c1C(=O)N(C1CCC(=O)NC1=O)C2=O)NCCCCCC(=O)N1CCC(NC(=O)c2n[nH]cc2NC(=O)c2c(Cl)cccc2Cl)CC1 (stereo not drawn)

Activity [2]: Active
Activity [7]: Active
Activity [8]: Active
IC50 [9]: 0.54 µM
Activity [10]: Active
Activity [11]: Active
SMILES: O=C(COc1cccc2c1C(=O)N(C1CCC(=O)NC1=O)C2=O)NCCCCCC(=O)N1CCN(Cc2ccc(NC(=O)c3n[nH]cc3Nc3ncnc4[nH]ccc34)cc2)CC1 (stereo not drawn)

Activity [12]: inactive
Activity [13]: inactive
IC50 [9]: 7.3 µM
SMILES: O=C(CCC(=O)N1CCN(Cc2ccc(NC(=O)c3n[nH]cc3Nc3ncnc4[nH]ccc34)cc2)CC1)NCCCCCCNC(=O)COc1cccc2c1C(=O)N(C1CCC(=O)NC1=O)C2=O (stereo not drawn)

IC50 [9]: 23.3 µM
SMILES: O=C(CCC(=O)N1CCC(NC(=O)c2n[nH]cc2NC(=O)c2c(Cl)cccc2Cl)CC1)NCCCCNc1cccc2c1C(=O)N(C1CCC(=O)NC1=O)C2=O (stereo not drawn)

IC50 [9]: 5.95 µM
SMILES: O=C(CCC(=O)N1CCC(NC(=O)c2n[nH]cc2NC(=O)c2c(Cl)cccc2Cl)CC1)NCCNc1cccc2c1C(=O)N(C1CCC(=O)NC1=O)C2=O (stereo not drawn)

Activity [2]: Active
Activity [8]: Active
IC50 [9]: 2.21 µM
Activity [10]: Active
SMILES: O=C(COc1cccc2c1C(=O)N(C1CCC(=O)NC1=O)C2=O)NCCCC(=O)N1CCN(Cc2ccc(NC(=O)c3n[nH]cc3Nc3ncnc4[nH]ccc34)cc2)CC1 (stereo not drawn)

IC50 [9]: 1.31 µM
SMILES: O=C(CCC(=O)N1CCC(NC(=O)c2n[nH]cc2NC(=O)c2c(Cl)cccc2Cl)CC1)NCCCCCCNC(=O)COc1cccc2c1C(=O)N(C1CCC(=O)NC1=O)C2=O (stereo not drawn)

Activity [1]: inactive
Activity [14]: Active
Activity [15]: Active
Activity [16]: inactive
Activity [4]: Active
Activity [5]: inactive
Activity [17]: inactive
Activity [18]: inactive
IC50 [9]: 0.84 µM
SMILES: O=C(COc1cccc2c1C(=O)N(C1CCC(=O)NC1=O)C2=O)NCCOCCOCC(=O)N1CCC(NC(=O)c2n[nH]cc2NC(=O)c2c(Cl)cccc2Cl)CC1 (stereo not drawn)

Activity [19]: inactive
Activity [14]: Active
Activity [7]: Active
Activity [4]: inactive
IC50 [9]: 1.38 µM
Activity [11]: Active
SMILES: O=C(CCC(=O)N1CCN(Cc2ccc(NC(=O)c3n[nH]cc3Nc3ncnc4[nH]ccc34)cc2)CC1)NCCCCNc1cccc2c1C(=O)N(C1CCC(=O)NC1=O)C2=O (stereo not drawn)

IC50 [9]: 0.71 µM
SMILES: O=C(NC1CCNCC1)c1n[nH]cc1NC(=O)c1c(Cl)cccc1Cl [AT-7519]
